Values after ≈ are worked out from the molar mass of the structure shown. Active and inactive are the calls of the source. The calls are words filed in the database; no cut-off is given here.
Experiments:
[1] = Toxicity in Crl:WI(Han) rat at 100 to 1000 mg/kg/day, po via gavage for 7 days; assay type: organism-based; conditions: in vivo, 168 h
How it was run: (§1)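 Male Crl:WI(Han) rats received compound by oral gavage in a 7-day repeat-dose study at 100, 300 and 1000 mg/kg/day. Endpoints were in-life clinical signs (food consumption, body weight, piloerection), macroscopic observations, histopathology, clinical pathology and liver gene expression profiling.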

[2] = Toxicity in Crl:WI(Han) rat assessed as effect on liver gene expression in liver at 100 to 1000 mg/kg/day, po via gavage for 7 days; assay type: organism-based; conditions: in vivo, 168 h
How it was run: (§2)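 Male Crl:WI(Han) rats given oral gavage daily for 7 days at 100, 300 and 1000 mg/kg/day. Clinical signs, macroscopic findings, clinical pathology versus controls, and a liver gene expression panel for hepatic toxicity mechanisms.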

[3] = Toxicity in Crl:WI(Han) rat assessed as kidney vacuolation at 300 mg/kg/day, po via gavage for 7 days by histological analysis; assay type: organism-based; conditions: in vivo, 168 h; how it was run: as §1
[4] = biological target: Voltage-gated inwardly rectifying potassium channel KCNH2 (Homo sapiens, UniProt Q12809); test: Inhibition of human ERG by patch clamp assay
[5] = Therapeutic index, ratio of fCmax in conscious unrestrained telemetered Crl:WI(Han) rat at 300 mg/kg/day, po via gavage for 7 days measured on day 1 to fCmax in Leishmania donovani LV9 amastigotes infected BALB/c mouse at 25 mg/kg, po administered bid for 10 days measured on day 1; assay type: organism-based; conditions: in vivo, read-out: TI
How it was run: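 Index = free Cmax on day 1 of the rat cardiovascular study / free Cmax on day 1 of the mouse efficacy model. Rat arm: conscious, unrestrained, telemetered male CRL:WI(Han) rats given a single oral dose (up to 1000 mg/kg). Mouse arm: female BALB/c infected i.v. with L. donovani LV9 amastigotes, dosed orally twice daily from day 7 post-infection in 0.5% HPMC, 0.4% Tween 80, 0.5% benzyl alcohol.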

[6] = Ratio of AUC (0 to 24 hrs) in conscious unrestrained telemetered Crl:WI(Han) rat at 300 mg/kg/day, po via gavage for 7 days measured on day 7 to AUC (0 to 24 hrs) in Leishmania donovani LV9 amastigotes infected BALB/c mouse at 25 mg/kg, po administered bid for 10 days measured on day 10; assay type: ADME, organism-based; conditions: in vivo, read-out: TI
How it was run: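 Index = AUC0–24 on day 7 of the rat study / AUC0–24 on day 10 of the mouse efficacy model. Rat arm: male Crl:WI(Han) rats, oral gavage once daily for 7 days at 100, 300 or 1000 mg/kg/day. Mouse arm: female BALB/c infected i.v. with ~2×10^7 L. donovani LV9 amastigotes, dosed orally twice daily for 10 days from day 7 post-infection in 0.5% HPMC, 0.4% Tween 80, 0.5% benzyl alcohol.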

[7] = Kinetic aqueous solubility of the compound in phosphate buffer at pH 7.4 by CLND assay; assay type: physicochemical; conditions: phosphate buffer, read-out: Kinetic_solubility
How it was run: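 From 10 mM DMSO stock diluted 1:20 into pH 7.4 PBS, equilibrated 1 h at RT, filtered. Filtrate quantified by calibrated flow-injection CLND. Dynamic range 1–500 μM.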

[8] = Toxicity in Crl:WI(Han) rat assessed as stomach distension at 100 to 1000 mg/kg/day, po via gavage for 7 days; assay type: organism-based; conditions: in vivo, 168 h; how it was run: as §1
Cytochrome P450 3A4 = Cytochrome P450 3A4 (Homo sapiens, UniProt P08684); test: Inhibition of CYP3A4 in human liver microsomes using midazolam as substrate preincubated for 20 mins followed by substrate addition and measured after 5 mins by LC-MS/MS analysis; assay type: ADME
How it was run: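 Pooled human liver microsomes (final 0.1 mg/mL) with midazolam marker substrate, monitoring CYP3A4-specific metabolite. Test compound at eight concentrations, 0.1–100 μM, final organic ≤0.5%. Preincubated at 37 °C for 20 min, then substrate or cofactor added and incubated 5 min at 37 °C. Stopped with ice-cold acetonitrile; LC-MS/MS read-out gives pIC50.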

[9] = Dissociation constant, pKa of the compound by UV-spectroscopy; assay type: physicochemical
How it was run: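 Sirius T3 acid–base titration with UV read-out: 5 μL of 10 mM sample, absorbance over 54 pH values in about 5 min. Methanol cosolvent with Yasuda–Shedlovsky extrapolation used when precipitation occurred.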

[10] = Solubility of compound in fasted simulated intestinal fluid at 1 mg after 4 hrs by HPLC-UV analysis; assay type: physicochemical; conditions: fasted simulated intestinal fluid
How it was run: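 1 mg solid shaken in 1 mL FaSSIF (3 mM sodium taurocholate, 0.75 mM lecithin, phosphate buffer pH 6.5) at 900 rpm for 4 h at room temperature, then filtered. Supernatant quantified by HPLC-UV against single-point DMSO calibration. Range 1–1000 μg/mL.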

[11] = biological target: Cyclin-dependent kinase 2 (Homo sapiens) (UniProt P24941); test: Inhibition of human CDK2 by kinobeads-based assay
Leishmania donovani [12] = test: Antileishmanial activity against Leishmania donovani […] in human THP1 cells by intramacrophage assay; assay type: functional, organism-based; conditions: Leishmania donovani, THP-1
Leishmania donovani [13] = test: Antileishmanial activity against Leishmania donovani LV9 amastigotes infected in BALB/c mouse assessed as suppression of parasite load within liver at 25 mg/kg, po administered bid for 10 days relative to control; assay type: functional
How it was run: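 Female BALB/c mice, 5 per group, infected i.v. with about 2×10^7 L. donovani LV9 amastigotes harvested from infected hamster spleen. Oral dosing starts day 7 post-infection, in 0.5% HPMC/0.4% Tween 80/0.5% benzyl alcohol, or 10% DMSO/60% PEG400/30% water for the 5-day 50 mg/kg regimen. Dosing solutions made fresh daily. Killed day 14 (5-day) or 19 (10-day). Liver smears give LDU (amastigotes/500 nucleated cells × organ weight). Mean LDU compared with vehicle control gives % suppression.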

[14] = Toxicity in rabbit cardiac ventricular wedge assessed as QT shortening at 10 uM relative to control; assay type: tissue-based, Oryctolagus cuniculus, Cardiac ventricle
[15] = Toxicity in Crl:WI(Han) rat assessed as reduction in food consumption at 1000 mg/kg/day, po via gavage for 7 days; assay type: organism-based; conditions: in vivo, 168 h; how it was run: as §1
CYP1A1 = test: (§3) Toxicity in Crl:WI(Han) rat assessed as increase in CYP1A1 gene expression in liver at 100 to 1000 mg/kg/day, po via gavage for 7 days; assay type: organism-based; conditions: Crl:WI(Han), liver, read-out: FC; how it was run: as §2
[16] = Toxicity in Crl:WI(Han) rat assessed as piloerection at 1000 mg/kg/day, po via gavage for 7 days; assay type: organism-based; conditions: in vivo, 168 h; how it was run: as §1
[17] = Intrinsic clearance in CD1 mouse liver microsomes at 0.5 uM after 3 to 30 mins in presence of NADPH by UPLC-MS/MS analysis; assay type: ADME, Microsome
How it was run: (§4)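 0.5 μM compound with female CD1 mouse or human liver microsomes, started with excess NADPH in 50 mM potassium phosphate pH 7.4. Aliquots at 0, 3, 6, 9, 15 and 30 min quenched in acetonitrile with internal standard. UPLC-MS/MS; rate constant from exponential decay of compound/IS ratio. Verapamil as positive control.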

[18] = Toxicity in Crl:WI(Han) rat assessed as pancreas vacuolation at 300 mg/kg/day, po via gavage for 7 days by histological analysis; assay type: organism-based; conditions: in vivo, 168 h; how it was run: as §1
[19] = Mutagenicity in Salmonella typhimurium at 1500 ug/plate by Ames test; assay type: toxicity; conditions: salmonella enterica subsp. enterica serovar typhimurium
[20] = Toxicity in Crl:WI(Han) rat assessed as multiple organ changes at 1000 mg/kg/day, po via gavage for 7 days by histological analysis; assay type: organism-based; conditions: in vivo, 168 h; how it was run: as §1
[21] = Toxicity in Crl:WI(Han) rat assessed as drug tolerability dose at 100 to 1000 mg/kg/day, po via gavage for 7 days; assay type: organism-based; conditions: in vivo, read-out: Activity
How it was run: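 Male Crl:WI(Han) rats dosed by oral gavage once daily in a 7-day repeat-dose study at 100, 300 and 1000 mg/kg/day. Tolerated doses judged from in-life and clinical signs, macroscopic observations, histopathology, clinical pathology and liver gene expression profiling versus controls.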

[22] = Cardiotoxicity in Crl:WI(Han) rat up to 600 mg/kg, po via gavage; assay type: toxicity, organism-based; conditions: in vivo
[23] = Toxicity in Crl:WI(Han) rat assessed as irregular breathing at 1000 mg/kg/day, po via gavage for 7 days; assay type: organism-based; conditions: in vivo, 168 h; how it was run: as §2
Lymphoma cell line [24] = test: Clastogenicity in mouse Lymphoma cells at 5 ug/ml; assay type: toxicity, cell-based
[25] = Toxicity in Crl:WI(Han) rat assessed as decrease in RBC levels at 300 to 1000 mg/kg/day, po via gavage for 7 days; assay type: organism-based; conditions: in vivo, 168 h
[26] = Toxicity in Crl:WI(Han) rat assessed as decrease in HCT levels at 300 to 1000 mg/kg/day, po via gavage for 7 days; assay type: organism-based; conditions: in vivo, 168 h
[27] = Toxicity in Crl:WI(Han) rat assessed as decrease in albumin levels at 300 mg/kg/day, po via gavage for 7 days; assay type: organism-based; conditions: in vivo, 168 h
[28] = Toxicity in Crl:WI(Han) rat assessed as effect on life and clinical signs at 100 to 1000 mg/kg/day, po via gavage for 7 days; assay type: organism-based; conditions: in vivo, 168 h; how it was run: as §2
[29] = Cardiotoxicity in Crl:WI(Han) rat up to 1000 mg/kg, po via gavage; assay type: toxicity, organism-based; conditions: in vivo
How it was run: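 Conscious unrestrained telemetered male CRL:WI(Han) rats given a single oral dose of vehicle or test article up to 1000 mg/kg. Cardiovascular and electrocardiographic parameters monitored.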

[30] = Toxicity in Crl:WI(Han) rat assessed as effect on macro observations parameters at 100 to 1000 mg/kg/day, po via gavage for 7 days; assay type: organism-based; conditions: in vivo, 168 h; how it was run: as §2
[31] = Toxicity in Crl:WI(Han) rat assessed as decrease in hemoglobin levels at 300 to 1000 mg/kg/day, po via gavage for 7 days; assay type: organism-based; conditions: in vivo, 168 h
[32] = Toxicity in Crl:WI(Han) rat assessed as increase in ALP at 1000 mg/kg/day, po via gavage for 7 days; assay type: organism-based; conditions: in vivo, 168 h; how it was run: as §2
[33] = Toxicity in Crl:WI(Han) rat assessed as increase in triglycerides levels at 300 mg/kg/day, po via gavage for 7 days; assay type: organism-based; conditions: in vivo, 168 h; how it was run: as §2
[34] = Toxicity in rabbit cardiac ventricular wedge assessed as QT shortening at 30 uM relative to control; assay type: tissue-based, Oryctolagus cuniculus, Cardiac ventricle
[35] = Toxicity in Crl:WI(Han) rat assessed as decrease in calcium levels at 1000 mg/kg/day, po via gavage for 7 days; assay type: organism-based; conditions: in vivo, 168 h
[36] = Intrinsic clearance in human liver microsomes at 0.5 uM after 3 to 30 mins in presence of NADPH by UPLC-MS/MS analysis; assay type: ADME, Microsome; how it was run: as §4
[37] = as §3; assay type: organism-based; conditions: in vivo, 168 h; how it was run: as §2
[38] = Toxicity in Crl:WI(Han) rat assessed as increase in plasma glucose levels at 1000 mg/kg/day, po via gavage for 7 days; assay type: organism-based; conditions: in vivo, 168 h; how it was run: as §2
[39] = Toxicity in Crl:WI(Han) rat assessed as decrease in total protein levels at 300 mg/kg/day, po via gavage for 7 days; assay type: organism-based; conditions: in vivo, 168 h
Lymphoma cell line [40] = test: Clastogenicity in mouse Lymphoma cells at 120 ug/ml; assay type: toxicity, cell-based

Chain of Cytochrome P450 3A4 (P08684 whole entry): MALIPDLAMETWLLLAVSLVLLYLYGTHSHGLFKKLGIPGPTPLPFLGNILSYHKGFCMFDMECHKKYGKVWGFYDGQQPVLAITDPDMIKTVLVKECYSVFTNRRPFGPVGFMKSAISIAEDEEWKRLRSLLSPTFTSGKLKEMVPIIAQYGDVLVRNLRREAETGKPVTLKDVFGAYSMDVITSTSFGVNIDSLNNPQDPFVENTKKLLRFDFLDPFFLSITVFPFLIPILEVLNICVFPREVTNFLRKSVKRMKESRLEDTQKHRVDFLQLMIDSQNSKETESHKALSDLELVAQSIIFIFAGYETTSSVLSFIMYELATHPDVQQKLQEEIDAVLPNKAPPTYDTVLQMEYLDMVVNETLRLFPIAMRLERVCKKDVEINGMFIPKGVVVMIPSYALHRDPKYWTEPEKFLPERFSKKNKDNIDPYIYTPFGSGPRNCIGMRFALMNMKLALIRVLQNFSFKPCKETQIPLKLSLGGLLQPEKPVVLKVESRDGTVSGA
Chain of Voltage-gated inwardly rectifying potassium channel KCNH2 (Q12809 whole entry): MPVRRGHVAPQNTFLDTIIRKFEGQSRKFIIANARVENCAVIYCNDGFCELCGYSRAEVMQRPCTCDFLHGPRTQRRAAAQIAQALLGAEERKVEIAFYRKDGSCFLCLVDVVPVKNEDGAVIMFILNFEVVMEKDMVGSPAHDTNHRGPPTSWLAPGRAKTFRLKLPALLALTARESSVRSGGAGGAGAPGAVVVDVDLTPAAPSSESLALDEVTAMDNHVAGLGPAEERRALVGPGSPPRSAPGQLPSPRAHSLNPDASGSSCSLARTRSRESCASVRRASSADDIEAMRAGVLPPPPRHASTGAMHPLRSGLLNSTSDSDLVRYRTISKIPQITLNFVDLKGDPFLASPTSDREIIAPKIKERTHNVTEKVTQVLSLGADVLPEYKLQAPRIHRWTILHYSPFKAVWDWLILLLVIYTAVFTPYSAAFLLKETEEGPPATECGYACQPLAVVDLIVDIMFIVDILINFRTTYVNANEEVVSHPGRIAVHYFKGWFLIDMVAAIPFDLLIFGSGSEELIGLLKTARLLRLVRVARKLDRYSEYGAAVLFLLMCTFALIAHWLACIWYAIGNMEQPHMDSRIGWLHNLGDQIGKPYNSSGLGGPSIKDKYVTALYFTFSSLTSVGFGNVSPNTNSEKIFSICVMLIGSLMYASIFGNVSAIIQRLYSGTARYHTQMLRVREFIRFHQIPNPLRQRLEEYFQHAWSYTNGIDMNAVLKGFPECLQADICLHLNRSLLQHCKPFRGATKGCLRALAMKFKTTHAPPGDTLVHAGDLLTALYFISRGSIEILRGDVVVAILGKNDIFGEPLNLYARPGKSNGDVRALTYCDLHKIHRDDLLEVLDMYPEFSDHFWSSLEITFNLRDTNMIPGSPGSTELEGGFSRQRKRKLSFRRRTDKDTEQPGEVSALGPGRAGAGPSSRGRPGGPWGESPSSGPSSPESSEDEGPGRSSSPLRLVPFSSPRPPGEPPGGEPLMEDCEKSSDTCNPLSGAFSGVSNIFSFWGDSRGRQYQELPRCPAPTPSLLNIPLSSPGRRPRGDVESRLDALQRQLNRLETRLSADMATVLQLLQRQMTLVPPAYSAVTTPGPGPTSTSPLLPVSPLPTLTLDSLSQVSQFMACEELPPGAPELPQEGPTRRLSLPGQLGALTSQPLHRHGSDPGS

COc1ccccc1-c1n[nH]c2nc(N[C@H]3CC[C@H](NS(=O)(=O)CCC(F)(F)F)CC3)nc(OC)c12
Activity [1]: Toxic
Activity [2]: Non-Toxic
Activity [3]: Toxic
IC50 [4]: 17.5 µM
selectivity ratio [5]: 12
selectivity ratio [6]: 19
solubility kinetic [7]: 68 µM (≈ 35.9 µg/mL)
Activity [8]: Toxic
IC50 (Cytochrome P450 3A4): 6.31 µM
pKa [9]: 4.1
solubility at 4 h [10]: 0.025 to 0.13 mg/mL (≈ 47.3 to 246 µM)
inhibition [11]: Active
EC50 (Leishmania donovani [12]): 0.398 µM
Activity (Leishmania donovani [13]): >95%
Activity [14]: 11.3%
Activity [15]: Toxic
fold induction at 168 h (CYP1A1): 43
Activity [16]: Toxic
CLH [17]: 1.1 mL/min/g
Activity [18]: Toxic
Activity [19]: Non-Toxic
Activity [20]: Toxic
MTD at 168 h [21]: 100 to 300 mg/kg
Activity [22]: Non-Toxic
Activity [23]: Toxic
Activity (Lymphoma cell line [24]): Non-Toxic

C[C@H]1CN(c2n[nH]c3nc(N[C@H]4CC[C@H](NS(=O)(=O)CCC(F)(F)F)CC4)ncc23)CCO1 [GSK-3186899]
Activity [25]: Toxic
Activity [2]: Non-Toxic
Activity [26]: Toxic
Activity [27]: Toxic
Activity [28]: Non-Toxic
IC50 [4]: > 30 µM
selectivity ratio [5]: 3
Activity [29]: Non-Toxic
selectivity ratio [6]: 13
solubility kinetic [7]: 99 µM (≈ 48.7 µg/mL)
Activity [30]: Non-Toxic
Activity [31]: Toxic
IC50 (Cytochrome P450 3A4): > 39.8 µM
Activity [32]: Toxic
Activity [33]: Toxic
solubility at 4 h [10]: 0.017 to 0.064 mg/mL (≈ 34.6 to 130 µM)
Activity [34]: 8.9%
inhibition [11]: inactive
EC50 (Leishmania donovani [12]): 1.26 µM
Activity [35]: Toxic
CLH [36]: 0.7 mL/min/g
Activity (Leishmania donovani [13]): >95%
Activity [37]: Non-Toxic
CLH [17]: < 0.5 mL/min/g
Activity [19]: Non-Toxic
Activity [38]: Toxic
MTD at 168 h [21]: 100 to 1000 mg/kg
Activity [39]: Toxic
Activity (Lymphoma cell line [40]): Non-Toxic
